According to ChEMBL document CHEMBL1124476, “1-(2-aminoethyl)-6-aryl-4H- [1,2,4]triazolo[4,3-a][1,4]benzodiazepines with diuretic and natriuretic activity” (J Med Chem, 1989):

Key:
Rattus norvegicus [1] = assay: Mean excretion of sodium in conscious rats at a dose of 3.0 mg/kg given orally; type: ADME, organism-based; design: dose 3 mg/kg, route oral; details: in vivo, po
Method in brief: (§1)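 Male Sprague-Dawley rats, about 160 g, fasted 24 h and water withheld 1 1/2 h beforehand; food and water withheld during the test. Dosing by gavage with 25 mL/kg 0.9% saline containing 0.5% (carboxymethyl)cellulose, agent dissolved or suspended. Three cages of two rats each per dose, held in metabolism cages. Urine collected over 5 h. Volume given in mL, Na+ in mequiv. Significance versus control at P < 0.05.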

Rattus norvegicus [2] = species on record: Rattus norvegicus; assay: […]; type: ADME, organism-based, Urine; design: dose 100 mg/kg, route oral; details: in vivo, po, 100 mg/kg; method in brief: as §1
Rattus norvegicus [3] = assay: Mean excretion of sodium in conscious rats at a dose of 100 mg/kg given orally; type: ADME, organism-based; design: dose 100 mg/kg, route oral; details: in vivo, po; method in brief: as §1
Rattus norvegicus [4] = species on record: Rattus norvegicus; assay: […]; type: ADME, organism-based, Urine; design: dose 10 mg/kg, route oral; details: in vivo, po, 10 mg/kg; method in brief: as §1
Rattus norvegicus [5] = species on record: Rattus norvegicus; assay: […]; type: ADME, organism-based, Urine; design: dose 1 mg/kg, route oral; details: in vivo, po, 1 mg/kg
Method in brief: (§2)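 Dose-response test in male Sprague-Dawley rats of about 160 g, fasted 24 h, with water withheld 1½ h before and during the test. Each rat got a single gavage of 25 mL/kg 0.9% saline with 0.5% carboxymethylcellulose carrying the agent (0.3–100 mg/kg range). Rats were housed two per metabolism cage, and urine was collected for 5 h. Mean urine volume (mL) was compared with controls (P < 0.05).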

[6] = Diuretic activity at 40 mg/kg (screening dose-84.7 umol/kg) in […] in a two stage experiment; T/C1.2 = urine vol of treated rats / urine vol of control rats; type: functional
Method in brief: (§3)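 40 mg/kg given by gavage in 25 mL/kg 0.9% saline with 0.5% (carboxymethyl)cellulose. Four rats per agent, two per metabolism cage; 20 controls; 5 h urine. T/C = treated/control urine volume. Stage-1 T/C of 1.66 or more leads to stage 2; product T/C1·T/C2 of 3.34 or more counts as active.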

Rattus norvegicus [7] = assay: Mean excretion of […] in conscious rats at a dose of 1.0 mg/kg given orally; type: ADME, organism-based; design: dose 1 mg/kg, route oral; details: in vivo, po; method in brief: as §1
Rattus norvegicus [8] = assay: Mean excretion of potassium in conscious rats at a dose of 3.0 mg/kg given orally; type: ADME, organism-based; design: dose 3 mg/kg, route oral; details: in vivo, po
Method in brief: (§4)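 Secondary dose-response in male Sprague-Dawley rats (~160 g), fasted and hydrated as in the primary screen. Oral gavage at 0.3-100 mg/kg in 25 mL/kg saline/0.5% CMC, three cages of two rats per dose. Urine collected 5 h; Na, K, Cl, HCO3 measured. Values are mean excretion (mequiv), compared with controls at P < 0.05.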

Rattus norvegicus [9] = assay: Mean excretion of chloride in conscious rats at a dose of 1.0 mg/kg given orally; type: ADME, organism-based; design: dose 1 mg/kg, route oral; details: in vivo, po; method in brief: as §4
Rattus norvegicus [10] = assay: Mean excretion of chloride in conscious rats at a dose of 3.0 mg/kg given orally; type: ADME, organism-based; design: dose 3 mg/kg, route oral; details: in vivo, po; method in brief: as §4
Rattus norvegicus [11] = assay: Mean excretion of chloride in conscious rats at a dose of 100 mg/kg given orally; type: ADME, organism-based; design: dose 100 mg/kg, route oral; details: in vivo, po; method in brief: as §4
Rattus norvegicus [12] = assay: Mean excretion of chloride in conscious rats at a dose of 30 mg/kg given orally; type: ADME, organism-based; design: dose 30 mg/kg, route oral; details: in vivo, po; method in brief: as §4
Rattus norvegicus [13] = assay: Mean excretion of potassium in conscious rats at a dose of 100 mg/kg given orally; type: ADME, organism-based; design: dose 100 mg/kg, route oral; details: in vivo, po; method in brief: as §4
Rattus norvegicus [14] = assay: Mean excretion of Cl- in conscious rats at a dose of 0.3 mg/kg given orally; type: ADME, organism-based, Urine; design: dose 0.3 mg/kg, route oral; details: in vivo, po; method in brief: as §2
Rattus norvegicus [15] = assay: Mean excretion of sodium in conscious rats at a dose of 30 mg/kg given orally; type: ADME, organism-based; design: dose 30 mg/kg, route oral; details: in vivo, po; method in brief: as §1
Rattus norvegicus [16] = assay: Mean excretion of potassium in conscious rats at a dose of 30 mg/kg given orally; type: ADME, organism-based; design: dose 30 mg/kg, route oral; details: in vivo, po; method in brief: as §4
Rattus norvegicus [17] = assay: Mean excretion of sodium in conscious rats at a dose of 0.3 mg/kg given orally; type: ADME, organism-based; design: dose 0.3 mg/kg, route oral; details: in vivo, po; method in brief: as §1
Rattus norvegicus [18] = species on record: Rattus norvegicus; assay: […]; type: ADME, organism-based, Urine; design: dose 0.3 mg/kg, route oral; details: in vivo, po, 0.3 mg/kg; method in brief: as §2
Rattus norvegicus [19] = assay: Mean excretion of chloride in conscious rats at a dose of 10 mg/kg given orally; type: ADME, organism-based; design: dose 10 mg/kg, route oral; details: in vivo, po; method in brief: as §4
Rattus norvegicus [20] = assay: Mean excretion of potassium in conscious rats at a dose of 0.3 mg/kg given orally; type: ADME, organism-based; design: dose 0.3 mg/kg, route oral; details: in vivo, po; method in brief: as §4
Rattus norvegicus [21] = assay: Mean excretion of sodium in conscious rats at a dose of 10 mg/kg given orally; type: ADME, organism-based; design: dose 10 mg/kg, route oral; details: in vivo, po; method in brief: as §1
Rattus norvegicus [22] = assay: Mean excretion of potassium in conscious rats at a dose of 10 mg/kg given orally; type: ADME, organism-based; design: dose 10 mg/kg, route oral; details: in vivo, po; method in brief: as §4
Rattus norvegicus [23] = species on record: Rattus norvegicus; assay: […]; type: ADME, organism-based, Urine; design: dose 30 mg/kg, route oral; details: in vivo, po, 30 mg/kg; method in brief: as §1
[24] = Diuretic activity at 40 mg/kg (screening dose-84.7 umol/kg) in […] in a one stage experiment; T/C = urine vol of treated rats / urine vol of control rats; type: functional; method in brief: as §3
Rattus norvegicus [25] = assay: Mean excretion of potassium in conscious rats at a dose of 1.0 mg/kg given orally; type: ADME, organism-based; design: dose 1 mg/kg, route oral; details: in vivo, po; method in brief: as §4
Rattus norvegicus [26] = species on record: Rattus norvegicus; assay: […]; type: ADME, organism-based, Urine; design: dose 3 mg/kg, route oral; details: in vivo, po, 3 mg/kg; method in brief: as §1
[27] = Diuretic activity at 40 mg/kg (screening dose-84 umol/kg) in male […] in a one stage experiment; T/C = urine vol of treated rats / urine vol of control rats; type: functional; method in brief: as §3
[28] = Diuretic activity at 40 mg/kg (screening dose-90.1 umol/kg) in […] in a one stage experiment; T/C = urine vol of treated rats / urine vol of control rats; type: functional; method in brief: as §3
[29] = Diuretic activity at 40 mg/kg (screening dose-90.5 uM/Kg) in […] in a two stage experiment; T/C1.2 = urine vol of treated rats / urine vol of control rats; type: functional; method in brief: as §3

Row | SMILES | Mean excretion of Na+ (Rattus norvegicus [1]) | Mean urine volume (Rattus norvegicus [2]) | Mean excretion of Na+ (Rattus norvegicus [3]) | Mean urine volume (Rattus norvegicus [4]) | Mean urine volume (Rattus norvegicus [5]) | Mean excretion of Na+ (Rattus norvegicus [7]) | Mean excretion of K+ (Rattus norvegicus [8]) | Mean excretion of Cl- (Rattus norvegicus [9]) | Mean excretion of Cl- (Rattus norvegicus [10]) | Mean excretion of Cl- (Rattus norvegicus [11]) | Mean excretion of Cl- (Rattus norvegicus [12]) | Mean excretion of K+ (Rattus norvegicus [13]) | Mean excretion of Cl- (Rattus norvegicus [14]) | Mean excretion of Na+ (Rattus norvegicus [15]) | Mean excretion of K+ (Rattus norvegicus [16]) | Mean excretion of Na+ (Rattus norvegicus [17]) | Mean urine volume (Rattus norvegicus [18]) | Mean excretion of Cl- (Rattus norvegicus [19]) | Mean excretion of K+ (Rattus norvegicus [20]) | Mean excretion of Na+ (Rattus norvegicus [21]) | also measured
1 | COc1ccccc1C(CN(C)C)c1nnc2n1-c1ccc(Cl)cc1C(c1ccccc1)=NC2 (stereo not given) | 0.68 m equiv | 4.56 mL | 0.6 m equiv | 4.92 mL | 5.08 mL | 0.6 m equiv | 0.24 m equiv | 0.69 m equiv | 0.8 m equiv | 0.69 m equiv | 0.76 m equiv | 0.26 m equiv | 0.69 m equiv | 0.61 m equiv | 0.23 m equiv | 0.63 m equiv | 4.8 mL | 0.71 m equiv | 0.17 m equiv | 0.72 m equiv | T/C 1.2 [6]: 5.03; Mean excretion of K+ (Rattus norvegicus [22]): 0.22 m equiv; Mean urine volume (Rattus norvegicus [23]): 5.19 mL; T/C 1 [24]: 2.69; Mean excretion of K+ (Rattus norvegicus [25]): 0.23 m equiv; Mean urine volume (Rattus norvegicus [26]): 5.38 mL
2 | CN(C)CC(c1ccccc1)c1nnc2n1-c1ccc(Cl)cc1C(c1ccc(Cl)cc1)=NC2 (stereo not given) |  |  |  |  |  |  |  |  |  |  |  |  |  |  |  |  |  |  |  |  | T/C 1 [27]: 1.49
3 | CN(C)CC(c1ccccc1)c1nnc2n1-c1ccccc1C(c1ccccc1)=NC2.Cl (stereo not given) |  |  |  |  |  |  |  |  |  |  |  |  |  |  |  |  |  |  |  |  | T/C 1 [28]: 1.48
4 | Nc1nc(N)c2nc(-c3ccccc3)c(N)nc2n1 | 0.83 m equiv | 7.01 mL | 0.88 m equiv | 6.45 mL | 3.5 mL | 0.6 m equiv | 0.1 m equiv | 0.68 m equiv | 0.74 m equiv | 0.7 m equiv | 1.15 m equiv | 0.06 m equiv | 0.47 m equiv | 1.41 m equiv | 0.04 m equiv | 0.4 m equiv | 2.22 mL | 0.81 m equiv | 0.12 m equiv | 1 m equiv | Mean excretion of K+ (Rattus norvegicus [22]): 0.08 m equiv; Mean urine volume (Rattus norvegicus [23]): 9.28 mL; Mean excretion of K+ (Rattus norvegicus [25]): 0.1 m equiv; Mean urine volume (Rattus norvegicus [26]): 4.32 mL
5 | COc1cccc(C2=NCc3nnc(C(CN(C)C)c4ccccc4)n3-c3ccc(Cl)cc32)c1 (stereo not given) |  |  |  |  |  |  |  |  |  |  |  |  |  |  |  |  |  |  |  |  | T/C 1 [24]: 1.34
6 | COc1cccc(C(CN(C)C)c2nnc3n2-c2ccc(Cl)cc2C(c2ccccc2)=NC3)c1 (stereo not given) | 0.79 m equiv | 12.03 mL | 1.76 m equiv | 5.99 mL | 3.74 mL | 0.64 m equiv | 0.17 m equiv | 0.72 m equiv | 0.78 m equiv | 1.8 m equiv | 1.99 m equiv | 0.3 m equiv | 0.59 m equiv | 1.99 m equiv | 0.24 m equiv | 0.52 m equiv | 3.37 mL | 1.11 m equiv | 0.22 m equiv | 1.13 m equiv | T/C 1.2 [29]: 7.31; Mean excretion of K+ (Rattus norvegicus [22]): 0.17 m equiv; Mean urine volume (Rattus norvegicus [23]): 12.21 mL; T/C 1 [24]: 3.18; Mean excretion of K+ (Rattus norvegicus [25]): 0.21 m equiv; Mean urine volume (Rattus norvegicus [26]): 4.29 mL
7 | COc1ccc(C(CN(C)C)c2nnc3n2-c2ccc(Cl)cc2C(c2ccccc2)=NC3)cc1 (stereo not given) | 0.68 m equiv | 12.25 mL | 1.91 m equiv | 5.74 mL | 4.81 mL | 0.66 m equiv | 0.23 m equiv | 0.71 m equiv | 0.75 m equiv | 1.65 m equiv | 1.55 m equiv | 0.26 m equiv | 0.71 m equiv | 1.58 m equiv | 0.18 m equiv | 0.67 m equiv | 4.13 mL | 0.93 m equiv | 0.23 m equiv | 0.93 m equiv | T/C 1.2 [6]: 5.57; Mean excretion of K+ (Rattus norvegicus [22]): 0.19 m equiv; Mean urine volume (Rattus norvegicus [23]): 10.47 mL; T/C 1 [24]: 2.77; Mean excretion of K+ (Rattus norvegicus [25]): 0.25 m equiv; Mean urine volume (Rattus norvegicus [26]): 4.98 mL
